Assay results reported in ChEMBL document CHEMBL1135587, “Discovery and structure-activity relationship of N-(ureidoalkyl)-benzyl-piperidines as potent small molecule CC chemokine receptor-3 (CCR3) antagonists” (J Med Chem, 2002).

Tests used:
[1] = target: T1, C-C chemokine receptor type 3 (Homo sapiens) (UniProt P51677); assay: Evaluated for its inhibitory activity against Chemokine receptor type 3 at 5 uM
T1 sequence (whole entry): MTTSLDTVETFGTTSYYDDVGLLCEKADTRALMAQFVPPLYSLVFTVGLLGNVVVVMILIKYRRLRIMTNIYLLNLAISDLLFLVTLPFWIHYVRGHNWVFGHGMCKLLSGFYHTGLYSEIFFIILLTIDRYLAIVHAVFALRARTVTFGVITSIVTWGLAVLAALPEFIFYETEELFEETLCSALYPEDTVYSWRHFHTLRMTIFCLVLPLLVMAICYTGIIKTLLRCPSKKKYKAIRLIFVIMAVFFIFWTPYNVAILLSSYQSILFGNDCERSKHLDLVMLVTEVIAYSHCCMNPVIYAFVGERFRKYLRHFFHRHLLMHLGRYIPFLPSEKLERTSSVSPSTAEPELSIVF
Summary of the method: (§1)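 CHO cells transfected with human CCR3, 5×10^5 per well, incubated 30 min at room temperature with 150 pM (final) 125I-labeled human eotaxin and compound. Binding buffer: RPMI 1640 with 0.5% BSA, 20 mM HEPES, 5 mM MgCl2. Filtration on protamine-treated filter plates, washed with binding buffer plus 0.5 M NaCl, filter counted. Nonspecific binding defined with 100 nM eotaxin. Percent inhibition taken against compound-free total binding. IC50 values are the mean of usually three determinations.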

[2] = target: T1, C-C chemokine receptor type 3 (Homo sapiens); assay: Evaluated for its inhibitory activity against human Chemokine receptor type 3 expressed in chinese hamster ovary cells at 10 uM; type: cell-based; details: CHO; summary of the method: as §1
[3] = target: T2, C-C chemokine receptor type 3 (Homo sapiens, UniProt P51677); assay: Inhibitory activity against recombinant human Chemokine receptor type 3 (CCR3) expressed in chinese hamster ovary cells; type: cell-based, CHO; summary of the method: as §1
T2 sequence (P51677 whole entry): T1 sequence (whole entry)

[4] = The compound was evaluated for its intracellular calcium mobilization; type: functional, cell-based; details: Homo sapiens
Summary of the method: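 Freshly isolated human eosinophils loaded with 5 μM fluo-3 for 60 min at 37 °C, washed, then plated at 2×10^5/well in phenol red-free binding buffer. Compound or buffer added for 5 min, then eotaxin to 10 nM final, read on FLIPR. Base-to-peak fluorescence shift measured in duplicate; inhibition at graded concentrations expressed as percent of the compound-free eotaxin control to give IC50.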

[5] = The compound was evaluated for its eotaxin-induced chemotaxis; type: functional, Homo sapiens
Summary of the method: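 Freshly isolated human eosinophils at 1×10^6 cells/mL in RPMI 1640/0.1% BSA; cells and 20 nM human eotaxin each mixed 1:1 with compound-containing medium. Eotaxin/compound in the lower well, cells/compound above, across a 5 μm PVP-free polycarbonate filter, 45 min at 37 °C. Filter wiped, dried and Wright Giemsa-stained; migrated cells counted by microscopy.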

[6] = target: T2, C-C chemokine receptor type 3; assay: Evaluated for its inhibitory activity against human Chemokine receptor type 3 expressed in chinese hamster ovary cells; type: cell-based, CHO
Summary of the method: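 Competition binding on CHO cells transfected with human CCR3, 5×10^5 cells per well, against 125I-human eotaxin at 150 pM final. Binding buffer: RPMI 1640 with 0.5% BSA, 20 mM HEPES, 5 mM MgCl2. Incubated 30 min at room temperature, then filtered on protamine-treated plates and washed with buffer plus 0.5 M NaCl before counting. Background binding defined with 100 nM eotaxin. Percent inhibition taken against the compound-free total. Values usually mean of three determinations.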

[7] = target: T1, C-C chemokine receptor type 3 (Homo sapiens); assay: Evaluated for its % inhibitory activity against human Chemokine receptor type 3 expressed in chinese hamster ovary cells; type: cell-based; details: CHO; concentration not given here; summary of the method: as §1
[8] = target: T1, C-C chemokine receptor type 3 (Homo sapiens); assay: Evaluated for its inhibitory activity against human Chemokine receptor type 3 expressed in chinese hamster ovary cells at 5 uM; type: cell-based; details: CHO; summary of the method: as §1
[9] = target: T1, C-C chemokine receptor type 3 (Homo sapiens); assay: Evaluated for its % inhibitory activity against Chemokine receptor type 3 at 5 uM; summary of the method: as §1
[10] = target: T3, C-C chemokine receptor type 1 (Homo sapiens, UniProt P32246); assay: Inhibitory activity against human Chemokine receptor type 1 expressed in chinese hamster ovary cells; type: cell-based, CHO
T3 sequence (P32246 whole entry): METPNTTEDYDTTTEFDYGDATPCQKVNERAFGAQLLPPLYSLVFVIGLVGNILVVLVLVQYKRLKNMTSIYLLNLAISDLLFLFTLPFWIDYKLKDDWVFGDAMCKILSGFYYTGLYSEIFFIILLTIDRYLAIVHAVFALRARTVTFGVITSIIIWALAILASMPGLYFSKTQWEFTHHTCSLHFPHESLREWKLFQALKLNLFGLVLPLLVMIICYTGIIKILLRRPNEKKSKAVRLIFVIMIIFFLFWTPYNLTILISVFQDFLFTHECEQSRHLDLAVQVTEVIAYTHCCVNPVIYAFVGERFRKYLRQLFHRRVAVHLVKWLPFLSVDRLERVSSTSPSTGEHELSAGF

## O=C(Nc1ccccc1)Nc1ccccc1/C(CN1CCC(Cc2ccccc2)CC1)=N\O
[1]
  inhibition: 59%

## OC1(c2ccc(Cl)cc2)CCN(CCc2ccccc2)CC1
[2]
  inhibition: 19%

## CNC(=O)c1cccc(NC(=O)Nc2ccccc2)c1CN1CCC(Cc2ccc(F)cc2)CC1
[3]
  IC50: 2 nM
[4]
  IC50: 4.3 nM

## CNC(=O)c1cccc(NC(=O)Nc2cccc(C(C)=O)c2)c1CN1CCC(Cc2ccc(F)cc2)CC1
[3]
  IC50: 1 nM
[5]
  IC50: 30 nM
[4]
  IC50: 1.4 nM

## CC(=O)c1cccc(NC(=O)Nc2ccc(C(N)=O)cc2CN2CCC(Cc3ccc(F)cc3)CC2)c1
[3]
  IC50: 3 nM
[4]
  IC50: 9.5 nM

## OC1(c2ccc(Cl)cc2)CCN(Cc2ccccc2)CC1
[6]
  IC50: 18700 nM

## COC(=O)c1ccc(CN2CCC(Cc3ccccc3)CC2)c(NC(=O)Nc2cccc(C#N)c2)c1
[7]
  inhibition: 72%

## O=C(Nc1cc(F)ccc1F)Nc1ccccc1CN1CCC(O)(c2ccc(Cl)cc2)CC1
[8]
  inhibition: 21%

## O=C(Nc1ccc(F)cc1F)Nc1ccccc1C(=O)CN1CCC(Cc2ccccc2)CC1
[9]
  inhibition: 35%

## COC(=O)c1cccc(NC(=O)Nc2cccc(C(C)=O)c2)c1CN1CCC(Cc2ccc(F)cc2)CC1
[3]
  IC50: 8 nM
[5]
  IC50: 76 nM
[4]
  IC50: 8.2 nM

## O=C(Nc1ccccc1)Nc1cccc(C(O)CN2CCC(Cc3ccccc3)CC2)c1 (stereo unspecified)
[8]
  inhibition: 71%

## CNC(=O)c1cccc(NC(=O)Nc2cccc(C#N)c2)c1CN1CCC(Cc2ccc(F)cc2)CC1
[3]
  IC50: 1 nM
[4]
  IC50: 5.3 nM

## COC(=O)N1CCC(NC(=O)NCC(CCCN2CCC(O)(c3ccc(Cl)cc3)CC2)(c2ccccc2)c2ccccc2)CC1
[10]
  IC50: 500 nM
[3]
  IC50: 5300 nM

## O=C(NCC(CCCN1CCC(O)(c2ccc(Cl)cc2)CC1)(c1ccccc1)c1ccccc1)Nc1cccc(C(F)(F)F)c1
[10]
  IC50: 1410 nM
[3]
  IC50: 19300 nM

## CNC(=O)NCC(CCCN1CCC(O)(c2ccc(Cl)cc2)CC1)(c1ccccc1)c1ccccc1
[10]
  IC50: < 780 nM
[3]
  IC50: 8300 nM

## O=C(NCC(CCCN1CCC(O)(c2ccc(Cl)cc2)CC1)(c1ccccc1)c1ccccc1)Nc1cc(F)ccc1F
[10]
  IC50: 1340 nM
[3]
  IC50: 5700 nM

## CC(=O)c1cccc(NC(=O)Nc2cccc(C(N)=O)c2CN2CCC(Cc3ccc(F)cc3)CC2)c1
[3]
  IC50: 2 nM
[5]
  IC50: 46 nM
[4]
  IC50: 5.9 nM

## COc1cccc(NC(=O)Nc2ccccc2C(O)CN2CCC(Cc3ccccc3)CC2)c1 (stereo unspecified)
[10]
  IC50: > 10000 nM
[3]
  IC50: 81 nM

## O=C(NCCc1ccc(F)cc1)NCC(CCCN1CCC(O)(c2ccc(Cl)cc2)CC1)(c1ccccc1)c1ccccc1
[10]
  IC50: 295 nM
[3]
  IC50: 2200 nM

## CC(C)NC(=O)NCC(CCCN1CCC(O)(c2ccc(Cl)cc2)CC1)(c1ccccc1)c1ccccc1
[10]
  IC50: < 780 nM
[3]
  IC50: 6100 nM
